Results gathered from unrelated publications.
Lines come from different studies, so protocols differ.
Target: Serine/threonine-protein kinase Nek7 (NEK7, Homo sapiens, UniProt Q8TDX7)

SMILES | assay | conditions | endpoint | result
COc1ncccc1-c1cnn2ccc(N3CCN(C(=O)OC(C)C)CC3)nc12 | binding, competition with immobilised ligand | 1 µM | remaining binding | 100%
N#CC1(c2ccccn2)CCN(Cc2cc(C(=O)O)c(=O)n3ccccc23)CC1 | cell-free assay, competition with immobilised ligand | 1 µM | remaining binding | 100%
COc1cc(Nc2ncc(F)c(Nc3ccc4c(n3)NC(=O)C(C)(C)O4)n2)cc(OC)c1OC | binding, competition with immobilised ligand | 10 µM | inhibition | 100%
Cc1nn(C)cc1-c1nc2c(N3CCN(Cc4ccc(Cl)cc4)CC3)c(Cl)cnc2[nH]1 | binding, competition with immobilised ligand | 1 µM | remaining binding | 100%
Cn1cncc1[C@](O)(COc1ccc(C#N)cc1-c1ccc(OC(F)(F)F)cc1)c1ccc(C#N)cc1 | cell-free assay, competition with immobilised ligand | 1 µM | remaining binding | 46%
Cn1cc(-c2cc(F)cc(N3CCn4c(cc5c4CCCC5)C3=O)c2CO)cc(Nc2ccc(N3CCN(C4COC4)CC3)cn2)c1=O | enzyme activity, inhibitor | 0.1 µM | inhibition | 10%
CC(C)(C)c1cc(C=C(C#N)C#N)cc(Br)c1O | enzyme activity, inhibitor | 0.5 µM | remaining activity | 89.5%
Cn1cc(-c2cccc(N3CCc4c(sc5c4CC(C)(C)C5)C3=O)c2CO)cc(Nc2ccncn2)c1=O | enzyme activity, inhibitor | 1 µM | inhibition | 1%
Nc1ncc(-c2nc(N3CCOCC3)nc(N3CCOCC3)n2)c(C(F)F)n1 | binding, competition with immobilised ligand | 10 µM | remaining binding | 70%
O=c1[nH]c2ccccc2n1C1CCN(Cc2ccc(-c3[nH]c4cc5ncnc5cc4nc3-c3ccccc3)cc2)CC1 | cell-free assay | 0.5 µM | remaining signal | 99.6%
